From ChEMBL document CHEMBL1122522, “Conformationally restricted retinoids” (1984)

What was measured:
Cricetinae gen. sp. [1] = assay: Activity of compound the was expressed as ratio of active hamster tracheal organ cultures(TOC) to the total cultures at 10e-10 M concentration; 1/7; assay type: functional, Cricetulus griseus, Trachea
How it was run: (§1)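 Tracheal organ cultures came from vitamin A-deficient hamsters. Each culture was scored for reversal of keratinization and reported as active cultures out of total cultures at each retinoid concentration tested (10⁻⁸ to 10⁻¹² M). The protocol followed earlier published methods.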

Cricetinae gen. sp. [2] = assay: Molarity required to effect reversal of keratinization in 50% of cultures.; assay type: functional, Cricetulus griseus
Cricetinae gen. sp. [3] = assay: Activity of compound the was expressed as ratio of active hamster tracheal organ cultures(TOC) to the total cultures at 10e-8 M concentration; 4/7; assay type: functional, Cricetulus griseus, Trachea; how it was run: as §1
Cricetinae gen. sp. [4] = assay: Activity of compound the was expressed as ratio of active hamster tracheal organ cultures(TOC) to the total cultures at 10e-9 M concentration; 2/6; assay type: functional, Cricetulus griseus, Trachea; how it was run: as §1
[5] = biological target: T1, Ornithine decarboxylase (Mus musculus) (UniProt P00860); assay: Inhibition of the induction of ornithine decarboxylase in mouse epidermis by the tumor promoter 12-O-tetradecanoylphorbol-13-acetate (ODC) at dose 1.7 nmol * p<0.001* inhibition not significant
T1 sequence (whole entry): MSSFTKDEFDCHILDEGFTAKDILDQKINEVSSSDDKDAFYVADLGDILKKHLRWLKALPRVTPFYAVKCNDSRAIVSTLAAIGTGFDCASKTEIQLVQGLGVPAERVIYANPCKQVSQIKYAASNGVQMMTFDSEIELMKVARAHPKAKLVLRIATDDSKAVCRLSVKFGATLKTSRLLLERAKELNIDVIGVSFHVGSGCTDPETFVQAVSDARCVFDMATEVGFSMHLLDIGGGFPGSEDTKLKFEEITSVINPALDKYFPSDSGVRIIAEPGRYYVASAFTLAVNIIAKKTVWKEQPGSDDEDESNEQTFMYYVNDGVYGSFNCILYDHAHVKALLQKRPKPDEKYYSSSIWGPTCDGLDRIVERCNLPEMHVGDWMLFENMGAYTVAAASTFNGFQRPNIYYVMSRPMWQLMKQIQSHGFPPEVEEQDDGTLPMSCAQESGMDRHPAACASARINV

[6] = biological target: T1, Ornithine decarboxylase (Mus musculus); assay: Inhibition of the induction of ornithine decarboxylase in mouse epidermis by the tumor promoter 12-O-tetradecanoylphorbol-13-acetate (ODC) at dose 17 nmol * inhibition not significant
[7] = biological target: T1, Ornithine decarboxylase (Mus musculus); assay: Inhibition of the induction of ornithine decarboxylase in mouse epidermis by the tumor promoter 12-O-tetradecanoylphorbol-13-acetate (ODC) at dose 1.7 nmol
Cricetinae gen. sp. [8] = assay: Activity of compound the was expressed as ratio of active hamster tracheal organ cultures(TOC) to the total cultures at 10e-10 M concentration; 4/15; assay type: functional, Cricetulus griseus, Trachea; conditions: at 0.0001 µM
Cricetinae gen. sp. [9] = assay: Activity of compound the was expressed as ratio of active hamster tracheal organ cultures(TOC) to the total cultures at 10e-11 M concentration; 1/8; assay type: functional, Cricetulus griseus, Trachea; conditions: at 10 pM
Cricetinae gen. sp. [10] = assay: Activity of compound the was expressed as ratio of active hamster tracheal organ cultures(TOC) to the total cultures at 10e-8 M concentration; 7/7; assay type: functional, Cricetulus griseus, Trachea; conditions: at 0.01 µM
Cricetinae gen. sp. [11] = assay: Activity of compound the was expressed as ratio of active hamster tracheal organ cultures(TOC) to the total cultures at 10e-9 M concentration; 14/15; assay type: functional, Cricetulus griseus, Trachea; conditions: at 0.001 µM
[12] = biological target: T1, Ornithine decarboxylase (Mus musculus); assay: TInhibition of the induction of ornithine decarboxylase in mouse epidermis by the tumor promoter 12-O-tetradecanoylphorbol-13-acetate (ODC) at dose 17 nmol
Cricetinae gen. sp. [13] = assay: Activity of compound the was expressed as ratio of active hamster tracheal organ cultures(TOC) to the total cultures at 10e-10 M concentration; 1/6; assay type: functional, Cricetulus griseus, Trachea; how it was run: as §1
Cricetinae gen. sp. [14] = assay: Activity of compound the was expressed as ratio of active hamster tracheal organ cultures(TOC) to the total cultures at 10e-9 M concentration; 3/7; assay type: functional, Cricetulus griseus, Trachea; how it was run: as §1
[15] = biological target: T1, Ornithine decarboxylase (Mus musculus); assay: Inhibition of the induction of ornithine decarboxylase in mouse epidermis by the tumor promoter 12-O-tetradecanoylphorbol-13-acetate (ODC) at dose 17 nmol * p<0.01
[16] = biological target: T1, Ornithine decarboxylase (Mus musculus); assay: Inhibition of the induction of ornithine decarboxylase in mouse epidermis by the tumor promoter 12-O-tetradecanoylphorbol-13-acetate (ODC) at dose 1.7 nmol * Inhibition not significant
Cricetinae gen. sp. [17] = assay: Activity of compound the was expressed as ratio of active hamster tracheal organ cultures(TOC) to the total cultures at 10e-8 M concentration; 1/5; assay type: functional, Cricetulus griseus, Trachea; how it was run: as §1
Cricetinae gen. sp. [18] = assay: Activity of compound the was expressed as ratio of active hamster tracheal organ cultures(TOC) to the total cultures at 10e-9 M concentration; 1/5; assay type: functional, Cricetulus griseus, Trachea; how it was run: as §1
Cricetinae gen. sp. [19] = assay: Activity of compound the was expressed as ratio of active hamster tracheal organ cultures(TOC) to the total cultures at 10e-10 M concentration; 7/7; assay type: functional, Cricetulus griseus, Trachea; conditions: in the assay text read “10e-8 M” for “1 nM”; how it was run: as §1
Cricetinae gen. sp. [20] = assay: Activity of compound the was expressed as ratio of active hamster tracheal organ cultures(TOC) to the total cultures at 10e-11 M concentration; 7/7; assay type: functional, Cricetulus griseus, Trachea; conditions: in the assay text read “10e-9 M” for “100 pM”; how it was run: as §1
Cricetinae gen. sp. [21] = assay: Activity of compound the was expressed as ratio of active hamster tracheal organ cultures(TOC) to the total cultures at 10e-12 M concentration; 0/6; assay type: functional, Cricetulus griseus, Trachea; conditions: in the assay text read “1 nM” for “10 pM”; how it was run: as §1
[22] = biological target: T1, Ornithine decarboxylase (Mus musculus); assay: Inhibition of the induction of ornithine decarboxylase in mouse epidermis by the tumor promoter 12-O-tetradecanoylphorbol-13-acetate (ODC) at dose 17 nmol * p<0.001
[23] = biological target: T1, Ornithine decarboxylase (Mus musculus); assay: Inhibition of the induction of ornithine decarboxylase in mouse epidermis by the tumor promoter 12-O-tetradecanoylphorbol-13-acetate (ODC) at dose 1.7 nmol * p<0.001

With `CCOC(=O)c1ccc(C2CC2c2ccc3c(c2)C2CCC3C2)cc1` (stereo not given) the Activity (Cricetinae gen. sp. [1]) was 1%, the ED50 (Cricetinae gen. sp. [2]) was 5e-09 and the Activity (Cricetinae gen. sp. [3]) was 4%. The Activity (Cricetinae gen. sp. [4]) was 33%, the inhibition [5] was 12% and the inhibition [6] was 0%.

`CC1=C(/C=C/C(C)=C/c2ccc(C(=O)O)cc2)C(C)(C)CCC1` was tested, and the ED50 (Cricetinae gen. sp. [2]) was 3e-10 and the inhibition [7] was 77%.

Molecule `CC1=C(CC/C(C)=C/c2ccc(C(=O)O)cc2)C(C)(C)CCC1` has an Activity (Cricetinae gen. sp. [8]) of 4 active cultures, an Activity (Cricetinae gen. sp. [9]) of 1 active cultures and an ED50 (Cricetinae gen. sp. [2]) of 3e-10. It also gave an Activity (Cricetinae gen. sp. [10]) of 7%, an Activity (Cricetinae gen. sp. [11]) of 14 active cultures and an inhibition [12] of 83%. For the same molecule, the inhibition [7] was 45%.

For `CCOC(=O)c1ccc(/C=C/c2ccc3c(c2)C2CCC3C2)cc1` (stereo not given), the Activity (Cricetinae gen. sp. [13]) was 1%, the ED50 (Cricetinae gen. sp. [2]) was 3e-09 and the Activity (Cricetinae gen. sp. [3]) was 4%. The Activity (Cricetinae gen. sp. [14]) was 43%, the inhibition [15] was 39% and the inhibition [16] was 15%.

Molecule `CC1=C(/C=C/c2ccc(/C(C)=C/C(=O)O)cc2)C(C)(C)CCC1` has an Activity (Cricetinae gen. sp. [17]) of 1%, an ED50 (Cricetinae gen. sp. [2]) greater than 1e-08 and an Activity (Cricetinae gen. sp. [18]) of 1%.

`CCOC(=O)c1ccc(/C=C(\C)[C@H]2CC2C2=C(C)CCCC2(C)C)cc1` (stereo not given in full) showed an Activity (Cricetinae gen. sp. [19]) of 7%, an ED50 (Cricetinae gen. sp. [2]) of 3e-10 and an Activity (Cricetinae gen. sp. [20]) of 7%. The Activity (Cricetinae gen. sp. [21]) was 0%, the inhibition [22] was 80% and the inhibition [23] was 77%.
